A selection: hits, their analogues and other compounds. The true share with any hit is near 3%.
Hep lipid drop: hepatic lipid droplet formation modulation; AML12 mouse hepatocytes, oleate lipid droplets, BODIPY imaging; inhibition, % at 6.5 µM; 240,000 tested, 0.4% active;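 active = lipid droplet intensity inhibited by at least 50%, with more than 500 cells counted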
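Assay system: AML12 hepatocytes (mouse); Probe or stimulus: oleic acid at 100 µM to induce lipid droplet formation; Dosing: compound at 6.5 µM only; Schedule: compound with oleate, overnight; Detection: fluorescence imaging, 20x objective, two fields per well; Measure: % inhibition of lipid droplet signal.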
NR3A LBD binder: NR3A (human) ligand-binding domain modulation; NR3A LBD differential scanning fluorimetry, Tm shift; 0% = protein alone, 100% = glycine-bound protein; Tm shift relative to glycine control, % at 25 µM; 340,000 tested, 2.5% active; AID 1259313;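 active = melting temperature shift of at least 10% of the positive control shift, at one fixed dose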
GASC-1 inh: inhibitors of human GASC-1 (JMJD2C) demethylase. Q9H3R0. GST-JMJD2C(1-420) H3K9me3 demethylation, DELFIA europium. inhibition, % at 2.35 µM. 330,000 tested, 0.069% active;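 active = more than half of a compound's replicate wells show inhibition beyond 50%, single wells judged on their own value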;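 also: signal counts dimethyl H3K9 product captured on neutravidin plate; 0% = median of DMSO wells and 100% = 0.3 times that DMSO median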
NPR1 activator: GC-A (human) enzyme activation | P16066 | HEK293 GC-A cells, cGMP TR-FRET, EC30 ANP; 0% at EC30 ANP, 100% saturating ANP | activation, % at 10 µM | 370,000 tested, 0.14% active | AID 1671463; in the data active = activation above about 40%
GC-B act: GC-B (human) receptor activation | P20594 | HEK293-GC-B cells, CNP EC30, cGMP TR-FRET; 0% at EC30 CNP, 100% saturating CNP | activation, % at 10 µM | 370,000 tested, 0.11% active | AID 1920062;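 active = activation at 10 µM reaching about 35% in either raw or pattern-adjusted values, limit read from the data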
Target sequence (P20594 whole entry, looked up): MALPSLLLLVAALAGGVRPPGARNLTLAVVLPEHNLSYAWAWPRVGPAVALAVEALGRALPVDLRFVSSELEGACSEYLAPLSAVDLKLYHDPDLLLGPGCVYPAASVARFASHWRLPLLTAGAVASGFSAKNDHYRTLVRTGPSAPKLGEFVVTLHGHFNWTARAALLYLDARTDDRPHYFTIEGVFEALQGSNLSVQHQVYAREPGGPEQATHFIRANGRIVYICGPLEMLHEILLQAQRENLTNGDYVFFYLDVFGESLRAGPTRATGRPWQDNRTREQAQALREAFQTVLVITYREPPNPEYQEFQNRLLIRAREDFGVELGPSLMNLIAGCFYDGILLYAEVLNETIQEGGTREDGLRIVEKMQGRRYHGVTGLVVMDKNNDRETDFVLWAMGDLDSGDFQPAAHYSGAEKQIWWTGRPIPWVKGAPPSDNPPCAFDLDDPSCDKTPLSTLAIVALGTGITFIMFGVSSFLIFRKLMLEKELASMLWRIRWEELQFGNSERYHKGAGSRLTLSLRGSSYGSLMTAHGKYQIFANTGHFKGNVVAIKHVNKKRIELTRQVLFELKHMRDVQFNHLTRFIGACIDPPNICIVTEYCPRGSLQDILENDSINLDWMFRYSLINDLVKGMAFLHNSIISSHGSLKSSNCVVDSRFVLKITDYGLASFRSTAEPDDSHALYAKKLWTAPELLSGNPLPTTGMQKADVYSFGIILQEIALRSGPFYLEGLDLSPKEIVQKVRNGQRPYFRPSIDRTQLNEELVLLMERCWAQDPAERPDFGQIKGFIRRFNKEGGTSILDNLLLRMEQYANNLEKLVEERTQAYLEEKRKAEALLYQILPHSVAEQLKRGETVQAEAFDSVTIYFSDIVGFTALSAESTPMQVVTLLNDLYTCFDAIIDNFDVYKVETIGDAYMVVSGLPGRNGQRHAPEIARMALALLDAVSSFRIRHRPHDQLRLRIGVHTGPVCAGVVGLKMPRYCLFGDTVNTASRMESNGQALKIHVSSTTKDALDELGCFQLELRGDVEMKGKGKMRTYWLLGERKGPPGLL
aDG glyco act: increases alpha dystroglycan glycosylation; Pro5-aDG cells, alpha-DG glycosylation AlphaScreen (IIH6); 0% Pro5, 100% B10-LARGE cell signal; AID 624168; 360,000 tested, 0.22% active; activation, % at 10 µM;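 active = activation of at least 8% versus controls, or a plate z-score of at least 8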;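 also: Pro5 are CHO cells carrying HIG-tagged alpha-DG that lacks glycosylation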
Numbers without * were called inactive; i = inactive; ? = inconclusive; . = no result given.

SMILES	Hep lipid drop	NR3A LBD binder	GASC-1 inh	NPR1 activator	GC-B act	aDG glyco act
COc1ccc(C(=S)N2CCN(C)CC2)cc1	-2	3	4	-4	-3	0
COCc1cn(-c2nc3ccccc3s2)nn1	.	.	.	-1	1	0
COc1ccc(NC(=O)C(c2ccc(C)cc2)N(C)C(=O)CC2NC(=O)NC2=O)cc1 (stereo not drawn)	-7	12*	1	-1	6	0
COc1cc(/C=N/N2CCN(C3c4ccccc4-c4ccccc43)CC2)ccc1O	4	0	-3	-9	-9	0
O=C(N/N=C/c1cccnc1)c1cccc(NC(=O)c2ccc(Cl)cc2)c1	8	16*	8	.	.	0
COCc1c(C(=O)N/N=C/c2c[nH]c3ccccc23)nnn1-c1nonc1N	-3	18*	-34	6	0	0
Cc1ccc2nc(-c3ccc(SCC(=O)Nc4nc(C)cs4)nc3)[nH]c2c1	7	10	5	4	14	0
CCN(CC)CCNC(CC(=O)Nc1ccc(Cl)cc1Cl)C(=O)O (stereo not drawn)	63*	2	11	2	3	0
Cc1ccc(Oc2cc(NC(=O)CCCn3nc([N+](=O)[O-])cc3C)cc([N+](=O)[O-])c2)cc1	5	10*	-7	5	-2	0
CC(C)(O)[C@H]1Cc2cc3ccc(=O)oc3cc2O1	-1	3	-21	-3	1	0
O=C(NC(c1ccc(-c2ccccc2)cc1)c1cnccn1)C1CCN(Cc2cccc(C(F)(F)F)c2)CC1 (stereo not drawn)	.	.	.	.	.	3
Cc1cccc(C)c1NC(=S)NN(Cc1ccccc1)c1ccccc1	-4	-5	72*	-10	-8	0
O=Cc1ccc(/C=C2\c3ccccc3C(=O)N2c2ccccc2)o1	.	.	.	-3	-6	.
Cc1ccc(NC(=O)CSc2nnc(NC(=O)c3ccc(S(=O)(=O)N4CCOCC4)cc3)s2)cc1	-48	28*	6	3	2	0
COc1ccc(Cl)cc1-c1cc(C(=O)NCc2ccc(C(F)(F)F)cc2)[nH]n1	.	.	.	17	7	0
COc1cc(NC(=O)c2ccccn2)ccc1NC(=O)c1ccccc1Cl	.	.	.	2	-5	.
Cc1cccc(C(=O)Nc2ccccc2C(=O)OCC(=O)Nc2ccc(C#N)cc2)c1	-36	15*	-1	-11	-4	0
CCN1C(=S)N[C@@H](c2cccs2)C(C(=O)OC)=C1C	-11	3	2	29	35*	0
COc1ccc(-n2cc(CNCCc3cscn3)c(-c3ccccc3Cl)n2)cc1	-4	-5	51*	-4	-7	.
COC(=O)c1cn[nH]c1NC(=S)Nc1ccc(C)cc1Cl	.	30*	-5	5	4	0
CCOc1cccc(/C=N\NC(=O)Cc2cccs2)c1O	.	.	.	0	-5	.
N=C(N)c1ccc(N=Nc2c(O)ccc3c2[nH]c2ccccc23)cc1	.	29*	.	-13	-12	-1
O=C(O)CCCC(=O)OCCCc1cc2ccccc2c(=O)o1	.	.	.	3	-4	.
O=C(O)c1cccc(Nc2nc3ccccc3nc2NS(=O)(=O)c2ccccc2)c1	.	-2	-4	0	5	0
COc1cccc(/C=C/C(=O)Nc2ccc3c(c2)OCCO3)c1OC	4	20*	6	9	4	0
SMILES	Hep lipid drop	NR3A LBD binder	GASC-1 inh	NPR1 activator	GC-B act	aDG glyco act
CCCCS(=O)(=O)CC(COc1ccccc1)OC(=O)c1ccccc1 (stereo not drawn)	.	14*	17	-4	-2	0
O=C1C(NC(=O)N2c3ccccc3C=Cc3ccccc32)CCCCN1Cc1cccc(Cl)c1 (stereo not drawn)	.	.	.	-14	2	.
N#Cc1ccccc1N/C=C/C(=O)c1ccc(Cl)cc1	.	36*	-2	9	-9	0
C[C@H](O)[C@@H]1C(=O)N2CCc3c([nH]c4c(-c5ccccc5)cccc34)[C@@H]2C[C@@H]1N(C)C(=O)c1ccccc1F	.	.	.	-7	-3	.
COC(=O)[C@]12C[C@H](CC(=O)N3CCCC3)C(=O)N(Cc3ccco3)C1=C[C@H](COCc1ccccc1)O[C@@H]2C	.	.	.	0	-2	.
COc1ccc([C@H]2CC(=O)C=C(c3ccc(F)cc3OCc3ccccc3)C2)cc1OC	.	12*	-2	27	31	0
CC(C)Cn1c(CCC(N)=O)nnc1SC(C)C(=O)Nc1ccc2c(c1)OCO2 (stereo not drawn)	.	0	8	-1	-3	0
CC1CN(c2nc3ccccc3nc2SCC(=O)N2CCN(S(=O)(=O)c3ccccc3)CC2)CC(C)O1 (stereo not drawn)	.	.	.	2	7	.
CCOC(=O)C1CCCN(S(=O)(=O)c2ccc(S(=O)(=O)N(CC)CC)cc2)C1 (stereo not drawn)	-25	1	i	3	0	7.4*
C=C(C)[C@@H]1CCC2(C(=O)O)CC[C@]3(C)[C@H](CC[C@@H]4[C@@]5(C)CCC(=O)C(C)(C)[C@@H]5CC[C@]43C)[C@@H]12 (stereo partly drawn)	8	-1	5	-2	1	0
Cn1c(COc2ccccc2)nnc1SCC(=O)Nc1ccc(OCc2ccccc2)cc1	.	.	.	-2	5	.
O=C(COC(=O)Cc1ccc(Cl)cc1)Nc1ccc(OC(F)F)cc1	9	-4	-5	17	1	0
FC(F)(F)c1cc(C(F)(F)F)c2ccc(N3CCN(c4ccc(Cl)cc4)CC3)nc2n1	.	-6	2	1	6	0
CCOC(=O)Nc1ccc2c(C)cc(=O)oc2c1	9	-1	0	-9	-6	0
Cc1ccc(CNC(=O)C(=O)NCC2CCCO2)cc1 (stereo not drawn)	5	16*	-1	3	4	0
O=C(CSc1ccccc1)Nc1ccc(C(=O)Nc2ccc(O)cc2)cc1	5	25*	-20	-4	-3	0
COc1cccc(/C=C/C(=O)Nc2cccc(C(C)=O)c2)c1OC	0	15*	-5	2	4	0
Cc1cccc(NC(=O)NNC(=O)c2sccc2-n2cccc2)c1	0	13*	-4	5	2	0
COc1ccc(COc2cc(-c3cccc(OC)c3)nc3ccc(N)cc23)cc1	?	-10	-9	56*	53*	0
O=c1cc(-c2ccc(O)c(-c3c(O)cc(O)c4c(=O)cc(-c5ccc(O)cc5)oc34)c2)oc2cc(O)cc(O)c12	0	18*	-9	5	9	0
NC(=O)CSc1nnc(NC(=O)c2ccc(S(=O)(=O)N3CCCCC3)cc2)s1	.	0	-8	0	-3	0
CCOc1ccc(CCNC(=O)c2cc3sccc3n2CC)cc1OC	.	.	.	-1	3	.
COc1ccccc1-n1c(SCC(=O)c2ccc(O)cc2O)nc2cc([N+](=O)[O-])ccc21	-12	30*	-1	1	5	0
O=C(Nc1cccc(C(=O)N2CCCC2)c1)C1CC1	.	0	.	2	2	0
